Reference: ChEMBL document CHEMBL1147679, “Differential inhibition of group IVA and group VIA phospholipases A2 by 2-oxoamides” (2006)
Calls of active or inactive are those of the source. The rule behind the calls is not given here.

How the values were obtained:
[1] = target: T1, 85/88 kDa calcium-independent phospholipase A2 (Homo sapiens) (UniProt O60733); assay: Inhibition of group 6A iPLA2 at 0.02 mole fraction
T1 sequence (whole entry): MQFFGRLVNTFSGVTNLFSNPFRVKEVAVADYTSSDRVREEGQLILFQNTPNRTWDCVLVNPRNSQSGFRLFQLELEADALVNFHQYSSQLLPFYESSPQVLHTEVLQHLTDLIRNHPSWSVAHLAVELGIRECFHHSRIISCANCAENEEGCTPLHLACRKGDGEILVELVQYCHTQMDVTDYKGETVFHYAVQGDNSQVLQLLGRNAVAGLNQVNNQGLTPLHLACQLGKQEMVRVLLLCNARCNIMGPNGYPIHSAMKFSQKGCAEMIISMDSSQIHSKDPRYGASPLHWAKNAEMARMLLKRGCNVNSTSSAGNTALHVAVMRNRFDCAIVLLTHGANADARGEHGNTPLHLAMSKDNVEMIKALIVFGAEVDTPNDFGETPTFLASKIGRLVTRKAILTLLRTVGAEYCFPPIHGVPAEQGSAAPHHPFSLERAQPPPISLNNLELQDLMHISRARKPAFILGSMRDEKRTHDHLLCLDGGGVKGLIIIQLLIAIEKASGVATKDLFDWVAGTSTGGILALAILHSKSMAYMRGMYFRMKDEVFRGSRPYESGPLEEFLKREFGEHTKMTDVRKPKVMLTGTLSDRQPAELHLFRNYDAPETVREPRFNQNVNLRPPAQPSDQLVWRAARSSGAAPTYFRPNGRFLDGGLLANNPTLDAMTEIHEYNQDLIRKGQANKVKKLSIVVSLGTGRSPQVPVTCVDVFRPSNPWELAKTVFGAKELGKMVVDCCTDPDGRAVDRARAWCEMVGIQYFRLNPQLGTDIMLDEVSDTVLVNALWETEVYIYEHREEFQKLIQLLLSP

[2] = target: T2, Cytosolic phospholipase A2 (Homo sapiens) (UniProt P47712); assay: Inhibition of group 4A cPLA2 at 0.01 mole fraction
T2 sequence (whole entry): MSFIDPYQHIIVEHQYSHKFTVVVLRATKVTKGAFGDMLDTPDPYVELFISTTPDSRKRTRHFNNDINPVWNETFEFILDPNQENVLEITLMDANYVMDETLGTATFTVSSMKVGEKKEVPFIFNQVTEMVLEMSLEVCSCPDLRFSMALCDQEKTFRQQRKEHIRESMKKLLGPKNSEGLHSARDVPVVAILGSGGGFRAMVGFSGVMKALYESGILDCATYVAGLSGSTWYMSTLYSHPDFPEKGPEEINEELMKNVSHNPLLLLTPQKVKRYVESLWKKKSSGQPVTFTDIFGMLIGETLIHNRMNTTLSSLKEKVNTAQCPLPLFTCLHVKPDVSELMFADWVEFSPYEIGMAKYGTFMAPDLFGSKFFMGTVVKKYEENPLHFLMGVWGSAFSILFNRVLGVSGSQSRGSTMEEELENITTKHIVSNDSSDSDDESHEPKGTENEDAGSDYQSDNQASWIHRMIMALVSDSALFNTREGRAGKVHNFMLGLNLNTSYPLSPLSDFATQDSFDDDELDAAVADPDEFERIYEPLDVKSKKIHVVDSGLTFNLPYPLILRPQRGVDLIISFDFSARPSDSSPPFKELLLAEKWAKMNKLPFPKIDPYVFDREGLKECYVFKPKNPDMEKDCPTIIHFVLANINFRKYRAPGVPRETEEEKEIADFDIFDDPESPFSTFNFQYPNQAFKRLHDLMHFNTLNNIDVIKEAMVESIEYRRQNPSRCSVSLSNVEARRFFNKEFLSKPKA

[3] = target: T1, 85/88 kDa calcium-independent phospholipase A2 (Homo sapiens); assay: Inhibition of group 6A iPLA2 at 0.091 mole fraction
How it was run: (§1)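 Recombinant human GVIA-2 iPLA2 (His-tagged) was expressed in Sf9 cells by baculovirus and purified on Ni-NTA. Enzyme (190 ng) acted on mixed micelles of 100 µM DPPC with [14C]-palmitoyl PC tracer and 400 µM Triton X-100, in HEPES pH 7.5 with EDTA, DTT and ATP and 1% DMSO. Runs were 30 min at 40 °C, read by modified Dole assay. XI(50) (mole fraction) came from a logarithmic or linear fit; highest dose 0.091 mole fraction.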

[4] = target: T2, Cytosolic phospholipase A2 (Homo sapiens); assay: Inhibition of group 4A cPLA2 at 0.091 mole fraction
How it was run: (§2)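 Native human GIVA cPLA2 (10 ng) was assayed in 100 mM HEPES pH 7.5 with 80 µM CaCl2, 0.1 mg/mL fatty-acid-free BSA and 2 mM DTT. Substrate was 97 µM 1-palmitoyl-2-[14C]-arachidonoyl PC with 3 µM PIP2 and 400 µM Triton X-100 micelles, plus 1% DMSO. Runs were 30 min at 40 °C, read by modified Dole assay. Potency is XI(50) in surface mole fraction; highest dose 0.091 mole fraction.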

[5] = target: T2, Cytosolic phospholipase A2 (Homo sapiens); assay: Inhibition of group 4A cPLA2; how it was run: as §2
[6] = test system: RAW264.7; assay: Inhibition of LPS-stimulated prostaglandin PGE2 production in mouse RAW 264.7 macrophage-like cell line; assay type: functional
How it was run: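 RAW 264.7 cells in DMEM/10% FCS were plated at 5×10^5 per well, allowed to adhere 24 h, then held serum-free 18 h. Inhibitors, in DMSO (<0.5% v/v) diluted into serum-free medium, were added 30 min before 100 ng/mL E. coli 0111:B4 LPS for 24 h. Medium PGE2 was quantified by LC-MS (negative ESI, MRM) against a deuterated PGE2 internal standard.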

[7] = target: T1, 85/88 kDa calcium-independent phospholipase A2 (Homo sapiens); assay: Inhibition of group 6A iPLA2; how it was run: as §1

inhibition [3] | inhibition [4] | XI50 (mole fraction) [5] | Structure (SMILES) | further results
– | – | – | CCCCCCCCCCCCCCC(=O)C(=O)NCCCCCC | inhibition [1]: 25%; inhibition [2]: 0%
– | – | – | CCCCCCCCCCCCCC(=O)C(N)=O | inhibition [1]: 0%; inhibition [2]: 0%
0% | 0% | – | NC(=O)C(=O)CCCCc1ccccc1 | –
0% | 0% | – | O=C(O)CCCNC(=O)C(=O)CCCc1ccccc1 | –
0% | 0% | – | COC(=O)CCCNC(=O)C(=O)CCCCc1ccccc1 | –
0% | – | 0.011 | CCCCCCCC/C=C\CCCCCCCC(=O)C(=O)NCCCC(=O)O | –
0% | 0% | – | O=C(O)CCCNC(=O)C(=O)CCCCc1ccccc1 | –
– | – | 0.018 | CCCCCCCCCCCCCCC(=O)C(=O)N[C@@H](/C=C/C(=O)OC)CCCC | Inhibition [6]: 40%; XI50 (mole fraction) [7]: 0.032
0% | – | 0.003 | CCCCCCCCCCCCCCC(=O)C(=O)N[C@H](/C=C/C(=O)O)CCCC | –
– | – | – | CCCCCCCCCCCCCCCCNC(=O)C(=O)CC | inhibition [1]: 25%; inhibition [2]: 0%
25% | 0% | – | CCCCCCCCCCCCCCC(=O)C(=O)NCCCC(=O)OC | inhibition [6]: inactive
0% | – | 0.017 | CCCCCCCCCCCCCCC(=O)C(=O)NCCCC(=O)O | –
0% | 0% | – | COC(=O)CCCNC(=O)C(=O)CCCc1ccccc1 | –
– | – | 0.012 | CCCCCCCC/C=C\CCCCCCCC(=O)C(=O)NCCCC(=O)OC | Inhibition [6]: 40%; XI50 (mole fraction) [7]: 0.067
